According to ChEMBL document CHEMBL2034974, “Design, synthesis and structure-activity relationships of new triazole derivatives containing N-substituted phenoxypropylamino side chains” (2012):
Values after ≈ are worked out from the molar mass of the structure shown.

Tests used:
Assay type in all cases: functional
Candida albicans = assay: Antifungal activity against Candida albicans after 24 hrs by serial dilution method
Procedure, shortened: (§1)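 NCCLS broth microdilution in 96-well plates, with ATCC or clinical isolate strains. Medium was RPMI 1640 buffered with 0.165 M MOPS, and compounds were dissolved in DMSO and serially diluted in medium. Yeasts were incubated at 35 °C and growth was read at 24 h. MIC80 was taken as the lowest concentration giving ≥80% growth inhibition versus the drug-free control.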

Candida tropicalis = assay: Antifungal activity against Candida tropicalis after 24 hrs by serial dilution method; procedure, shortened: as §1
Candida parapsilosis = assay: Antifungal activity against Candida parapsilosis after 24 hrs by serial dilution method; settings: Lodderomyces parapsilosis; procedure, shortened: as §1
Cryptococcus neoformans = assay: Antifungal activity against Cryptococcus neoformans after 72 hrs by serial dilution method
Procedure, shortened: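 Cryptococcus yeast, ATCC or clinical isolate, tested by NCCLS serial dilution in 96-well plates with RPMI 1640 plus 0.165 M MOPS. Compounds were dissolved in DMSO and serially diluted in medium. Incubation was at 35 °C with MIC80 read at 72 h, defined as the lowest concentration giving ≥80% growth inhibition relative to control.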

Pichia kudriavzevii = assay: Antifungal activity against Candida krusei after 24 hrs by serial dilution method; procedure, shortened: as §1
Trichophyton rubrum = assay: Antifungal activity against Trichophyton rubrum by serial dilution method
Procedure, shortened: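 Dermatophyte, ATCC or clinical isolate, tested by NCCLS serial-dilution microtest in RPMI 1640 buffered with 0.165 M MOPS. Compounds were dissolved in DMSO and diluted serially in medium, and incubation was at 28 °C. The endpoint was MIC80, the lowest concentration reducing turbidity to ≥80% inhibition of control growth.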

MIC80 (Candida albicans) [µg/mL]	MIC80 (Candida tropicalis) [µg/mL]	MIC80 (Candida parapsilosis) [µg/mL]	MIC80 (Cryptococcus neoformans) [µg/mL]	MIC80 (Pichia kudriavzevii) [µg/mL]	MIC80 (Trichophyton rubrum) [µg/mL]	SMILES
0.5 (≈ 1.04 µM)	2 (≈ 4.16 µM)	1 (≈ 2.08 µM)	1 (≈ 2.08 µM)	2 (≈ 4.16 µM)	2 (≈ 4.16 µM)	CN(CCCOc1ccc(Br)cc1)CC(O)(Cn1cncn1)c1ccc(F)cc1F (centres undefined)
0.0125 (≈ 0.0311 µM)	< 0.125	0.125 (≈ 0.311 µM)	1 (≈ 2.48 µM)	0.5 (≈ 1.24 µM)	1 (≈ 2.48 µM)	CN(CCCOc1ccccc1)CC(O)(Cn1cncn1)c1ccc(F)cc1F (centres undefined)
2 (≈ 4.5 µM)	8 (≈ 18 µM)	16 (≈ 36 µM)	4 (≈ 9 µM)	1 (≈ 2.25 µM)	8 (≈ 18 µM)	CCCCN(CCCOc1ccccc1)CC(O)(Cn1cncn1)c1ccc(F)cc1F (racemic)
1 (≈ 2.32 µM)	16 (≈ 37.2 µM)	32 (≈ 74.3 µM)	1 (≈ 2.32 µM)	1 (≈ 2.32 µM)	4 (≈ 9.29 µM)	CCCN(CCCOc1ccccc1)CC(O)(Cn1cncn1)c1ccc(F)cc1F (racemic)
0.0313 (≈ 0.0752 µM)	0.5 (≈ 1.2 µM)	2 (≈ 4.8 µM)	1 (≈ 2.4 µM)	1 (≈ 2.4 µM)	1 (≈ 2.4 µM)	CCN(CCCOc1ccccc1)CC(O)(Cn1cncn1)c1ccc(F)cc1F (racemic)
4 (≈ 7.64 µM)	8 (≈ 15.3 µM)	8 (≈ 15.3 µM)	16 (≈ 30.6 µM)	4 (≈ 7.64 µM)	8 (≈ 15.3 µM)	CC(C)CN(CCCOc1ccc(Br)cc1)CC(O)(Cn1cncn1)c1ccc(F)cc1F (racemic)
0.5 (≈ 0.989 µM)	8 (≈ 15.8 µM)	32 (≈ 63.3 µM)	8 (≈ 15.8 µM)	8 (≈ 15.8 µM)	8 (≈ 15.8 µM)	C#CCN(CCCOc1ccc(Br)cc1)CC(O)(Cn1cncn1)c1ccc(F)cc1F (racemic)
2 (≈ 3.94 µM)	1 (≈ 1.97 µM)	16 (≈ 31.5 µM)	4 (≈ 7.88 µM)	2 (≈ 3.94 µM)	8 (≈ 15.8 µM)	C=CCN(CCCOc1ccc(Br)cc1)CC(O)(Cn1cncn1)c1ccc(F)cc1F (racemic)

Further lines, the molecule ahead of its results:

SMILES	MIC80 (Candida albicans) [µg/mL]	MIC80 (Candida tropicalis) [µg/mL]	MIC80 (Candida parapsilosis) [µg/mL]	MIC80 (Cryptococcus neoformans) [µg/mL]	MIC80 (Pichia kudriavzevii) [µg/mL]	MIC80 (Trichophyton rubrum) [µg/mL]
CCOC(=O)CN(CCCOc1ccccc1)CC(O)(Cn1cncn1)c1ccc(F)cc1F (racemic)	2 (≈ 4.21 µM)	8 (≈ 16.9 µM)	> 64	8 (≈ 16.9 µM)	4 (≈ 8.43 µM)	8 (≈ 16.9 µM)
COC(=O)CN(CCCOc1ccccc1)CC(O)(Cn1cncn1)c1ccc(F)cc1F (racemic)	2 (≈ 4.34 µM)	8 (≈ 17.4 µM)	> 64	16 (≈ 34.7 µM)	4 (≈ 8.69 µM)	2 (≈ 4.34 µM)
OC(CN(CCCOc1ccccc1)Cc1ccc(F)cc1)(Cn1cncn1)c1ccc(F)cc1F (racemic)	4 (≈ 8.06 µM)	8 (≈ 16.1 µM)	16 (≈ 32.2 µM)	8 (≈ 16.1 µM)	8 (≈ 16.1 µM)	32 (≈ 64.4 µM)
Cc1ccc(CN(CCCOc2ccccc2)CC(O)(Cn2cncn2)c2ccc(F)cc2F)cc1 (racemic)	8 (≈ 16.2 µM)	8 (≈ 16.2 µM)	8 (≈ 16.2 µM)	4 (≈ 8.12 µM)	4 (≈ 8.12 µM)	16 (≈ 32.5 µM)
OC(CN(CCCOc1ccccc1)Cc1ccccc1)(Cn1cncn1)c1ccc(F)cc1F (racemic)	2 (≈ 4.18 µM)	8 (≈ 16.7 µM)	64 (≈ 134 µM)	16 (≈ 33.4 µM)	8 (≈ 16.7 µM)	16 (≈ 33.4 µM)
OC(CNCCCOc1ccccc1)(Cn1cncn1)c1ccc(F)cc1F (racemic)	0.0625 (≈ 0.161 µM)	< 0.125	0.5 (≈ 1.29 µM)	1 (≈ 2.57 µM)	< 0.125	2 (≈ 5.15 µM)
